Source: ChEMBL document CHEMBL1125796, “Antitumor properties of 2(1H)-pyrimidinone riboside (zebularine) and its fluorinated analogues” (1991)
Values joined by “and” are separate entries in the source; they are usually repeats but may differ in a detail not shown here. Equal values may be shown once.

Legend:
Type in all cases: functional
Mus musculus [1] = assay: Antitumor activity against L1210 tumor in mice, at a dose of 800 mg/kg per ip administration.; settings: route intraperitoneal
In short: (§1)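 Tumors implanted ip on day 0: B16 melanoma (0.5 mL of 1:10 brei) in BDF1 mice, and L1210 or P388 leukemia (10^6 cells) in CDF1 mice. Compound was given ip in physiologic saline daily on days 1–9. Read-out was % increase in life span versus vehicle-treated tumored controls, with body-weight change difference also recorded. Six mice per dose, three in some P388 groups.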

Mus musculus [2] = assay: Antitumor activity against L1210 ttumor in mice, at a dose of 200 mg/kg per ip administration.; settings: route intraperitoneal; in short: as §1
Mus musculus [3] = assay: Percent increase in life span of drug-treated mice relative to tumored, vehicle treated controls at a dose of 800 mg/kg ip.; settings: Mus musculus, ip
In short: (§2)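 Tumors implanted day 0: B16 melanoma as 0.5 mL of 1:10 brei into BDF1 mice; L1210 or P388 leukemia as 10^6 cells into CDF1 mice, ip or sc. Drug was given in physiologic saline by ip or oral route, QD 1-9. %ILS was calculated against saline-treated tumored controls, with body-weight change difference as the toxicity read-out. Six mice per dose in most experiments.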

Mus musculus [4] = assay: Antitumor activity against L1210 tumor in mice, at a dose of 400 mg/kg per ip administration.; settings: route intraperitoneal; in short: as §1
Mus musculus [5] = assay: Percent increase in life span of drug-treated mice relative to tumored, vehicle treated controls at a dose of 200 mg/kg ip.; settings: Mus musculus, ip; in short: as §2
Mus musculus [6] = assay: Percent increase in life span of drug-treated mice relative to tumored, vehicle treated controls at a dose of 400 mg/kg ip.; settings: Mus musculus, ip; in short: as §2
Mus musculus [7] = assay: Antitumor activity against L1210 tumor in mice, at a dose of 0.68 mg/kg per ip administration.; settings: route intraperitoneal; in short: as §1
Mus musculus [8] = assay: Antitumor activity against P388 tumor in mice, at a dose of 3.75 mg/kg per ip administration.; settings: route intraperitoneal; in short: as §1
Mus musculus [9] = assay: Antitumor activity against L1210 tumor in mice, at a dose of 2.5 mg/kg per ip administration.; settings: route intraperitoneal; in short: as §1
Mus musculus [10] = assay: Antitumor activity against L1210 tumor in mice, at a dose of 1.25 mg/kg per ip administration.; settings: route intraperitoneal; in short: as §1
Mus musculus [11] = assay: Antitumor activity against L1210 tumor in mice, at a dose of 1.11 mg/kg per ip administration.; settings: route intraperitoneal; in short: as §1
Mus musculus [12] = assay: Antitumor activity against L1210 tumor in mice, at a dose of 1.67 mg/kg per ip administration.; settings: route intraperitoneal; in short: as §1
Mus musculus [13] = assay: Percent increase in life span of drug-treated mice relative to tumored, vehicle treated controls at a dose of 2.5 mg/kg ip.; in short: as §2
Mus musculus [14] = assay: Antitumor activity against P388 tumor in mice, at a dose of 2.5 mg/kg per ip administration.; settings: route intraperitoneal; in short: as §1
Mus musculus [15] = assay: Antitumor activity against P388 tumor in mice, at a dose of 1.67 mg/kg per ip administration.; settings: route intraperitoneal; in short: as §1
Mus musculus [16] = assay: Antitumor activity against P388 tumor in mice, at a dose of 1.11 mg/kg per ip administration.; settings: route intraperitoneal; in short: as §1
Mus musculus [17] = assay: Percent increase in life span of drug-treated mice relative to tumored, vehicle treated controls at a dose of 1.11 mg/kg ip.; in short: as §2
Mus musculus [18] = assay: Percent increase in life span of drug-treated mice relative to tumored, vehicle treated controls at a dose of 1.25 mg/kg ip.; in short: as §2
Mus musculus [19] = assay: Percent increase in life span of drug-treated mice relative to tumored, vehicle treated controls at a dose of 1.67 mg/kg ip.; in short: as §2
Mus musculus [20] = assay: Percent increase in life span of drug-treated mice relative to tumored, vehicle treated controls at a dose of 3.75 mg/kg ip.; in short: as §2
Mus musculus [21] = assay: Percent increase in life span of drug-treated mice relative to tumored, vehicle treated controls at a dose of 0.68 mg/kg ip.; in short: as §2

## O=c1ncccn1[C@@H]1O[C@H](CO)[C@@H](O)[C@@H]1F
Mus musculus [1]
  Weight change difference: 1 g
Mus musculus [2]
  Weight change difference: 1 g
Mus musculus [3]
  ILS at 800 mg/kg: 43%
Mus musculus [4]
  Weight change difference: 0 g
Mus musculus [5]
  ILS at 200 mg/kg: 31%
Mus musculus [6]
  ILS at 400 mg/kg: 37%

## O=c1ncc(F)cn1C1O[C@H](CO)[C@@H](O)[C@H]1O (stereo partly specified)
Mus musculus [7]
  Weight change difference: 0 g
Mus musculus [8]
  Weight change difference: -2 g
Mus musculus [9]
  Weight change difference: -1 g and -2 g
Mus musculus [10]
  Weight change difference: 0 g
Mus musculus [11]
  Weight change difference: 0 g
Mus musculus [12]
  Weight change difference: -1 g
Mus musculus [13]
  ILS: 137% [middle of 4 runs]
Mus musculus [14]
  Weight change difference: -2 g
Mus musculus [15]
  Weight change difference: -2 g
Mus musculus [16]
  Weight change difference: -1 g
Mus musculus [17]
  ILS: 75% and 50%
Mus musculus [18]
  ILS at 1.25 mg/kg: 75%
Mus musculus [19]
  ILS: 118% and 45% and 50%
Mus musculus [20]
  ILS at 3.75 mg/kg: 60%
Mus musculus [21]
  ILS at 0.68 mg/kg: 62%
